Assay [1] can be described thus: Inhibition of Escherichia coli HldE-kinase preincubated for 30 mins prior to substrate addition measured after 30 mins by luminescence assay. A digest of the protocol: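 E. coli HldE (3 nM) preincubated with inhibitor for 30 min at room temperature in pH 7.5 Hepes buffer with MnCl2, KCl, Triton X-100, DTT and MBP. Reaction started with 0.2 μM β-heptose 7-phosphate and 0.2 μM ATP, run 30 min at room temperature. Remaining ATP measured by luciferase/luciferin luminescence. IC50 from 6–10 concentrations fitted to a Langmuir model.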

Assay [2] deals with Escherichia coli. As to the kind of experiment: Antimicrobial activity against tolC-deficient Escherichia coli K1 assessed as inhibition of LPS biosynthesis at 32 ug/ml after 5 hrs by SDS-PAGE analysis. The class given is functional, organism-based. A digest of the protocol:
(§1)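 LB-grown exponential cells (OD about 0.15) diluted to 5 × 10^5 CFU/mL and exposed to compound (water/DMSO 50/50) at 37 °C for about 5 h, to OD 0.2–0.4. OD-normalized pellets lysed in SDS/β-mercaptoethanol at 95–100 °C, then proteinase K 1 h at 55 °C. LPS resolved by 16% SDS-PAGE and silver stained.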

Assay [3] concerns Escherichia coli. Put plainly: Antimicrobial activity against tolC-deficient Escherichia coli K1 measured after overnight incubation by serial dilution method in presence of erythromycin. The class given is functional.
Assay [4] has as its system Escherichia coli. As to the kind of experiment: Antimicrobial activity against wild type Escherichia coli K1 measured after overnight incubation by serial dilution method in presence of erythromycin. In kind it is functional.
The test system of assay [5] is Escherichia coli. As to the kind of experiment: Antimicrobial activity against acrAB, tolC-deficient Escherichia coli str. K-12 substr. MG1655 measured after overnight incubation by serial dilution method in presence of erythromycin. The class given is functional.
In assay [6] the test system is Escherichia coli. As to the kind of experiment: Antimicrobial activity against acrAB, tolC-deficient Escherichia coli str. K-12 substr. MG1655 measured after overnight incubation by serial dilution method in presence of erythromycin in iron depleted medium. In kind it is functional. A digest of the protocol:
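MIC in M9 medium supplemented with D-glucose, thiamine, casein and apotransferrin (M9S), which is the iron-depleted medium. Erythromycin at 0.13 μg/mL. Inoculum 5 × 10^5 CFU/mL. Compound serial dilutions in 2% DMSO, overnight at 35 °C, visual read-out.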

Assay [7] has as its system Escherichia coli. Put plainly: Antimicrobial activity against wild type Escherichia coli K1 after overnight incubation by checkerboard assay. In kind it is functional. A digest of the protocol: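 Checkerboard against E. coli K1 (018:K1:H7) wild type. Early to log phase preculture suspended in ca-MHB to a final inoculum of 5 × 10^5 CFU/mL. Combined serial dilutions of kanamycin, the unvectorized inhibitor or bis(3-aminopropyl)amine with erythromycin, in 2% DMSO. Incubated overnight at 35 °C; MIC of each combination read by visual inspection.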

Assay [8] concerns Escherichia coli. As to the kind of experiment: Antimicrobial activity against wild type Escherichia coli K1 assessed as inhibition of LPS biosynthesis at 30 ug/ml after 5 hrs by SDS-PAGE analysis. In kind it is functional, organism-based. A digest of the protocol: as §1

Calls of active or inactive are those of the source. The calls are words filed in the database; no cut-off is given here.

Broadly, the IC50 is the concentration that inhibits the measured activity by half. For orientation: MIC means the least concentration at which growth counts as inhibited. In the case of `NCCNCCNC(=O)COc1ccc2sc(CNc3nncc(-c4c(Cl)cccc4Cl)n3)nc2c1`, the IC50 in assay [1] came out at 110 nM. Also, in the assay with Escherichia coli [2], the inhibition entry was “inactive”. Also, the MIC in the assay with Escherichia coli [3] is 8 µg/mL; in the assay with Escherichia coli [4], 32 µg/mL.

The molecule `COc1ccc2sc(CNc3nncc(-c4c(C)cccc4O)n3)nc2c1` had an IC50 in assay [1] of 69 nM.

For the molecule `Cc1cc(NCCN(C)C)cc(C)c1-c1cnnc(NCc2nc3cc(O)ccc3s2)n1`, the IC50 in assay [1] amounted to 780 nM. In addition, the MIC in the assay on Escherichia coli [5] was 16 µg/mL; with Escherichia coli [4], over 64 µg/mL.

In assay [1], `NCCCN(CCCN)CCOc1ccc2sc(CNc3nncc(-c4c(Cl)cccc4Cl)n3)nc2c1` displayed an IC50 of 630 nM. Further, the inhibition result in the assay with Escherichia coli [2] is “inactive”. Moreover, the MIC with Escherichia coli [3] turned out to be 2 µg/mL; with Escherichia coli [4], 4 µg/mL.

For `O=C(O)COc1ccc2sc(CNc3nncc(-c4c(Cl)cccc4Cl)n3)nc2c1`, it took 19 nM to reach half-maximal inhibition in assay [1] (IC50). The MIC with Escherichia coli [4] is over 64 µg/mL.

The molecule `CCN1CCN(C(=O)NCCOc2ccc3sc(CNc4nncc(-c5c(C)cccc5O)n4)nc3c2)C(=O)C1=O` had an IC50 in assay [1] of 520 nM. The MIC is over 32 µg/mL with Escherichia coli [5], 8 µg/mL with Escherichia coli [6] and over 32 µg/mL in the assay with Escherichia coli [4].

In assay [1], `O=C(COc1ccc2sc(CNc3nncc(-c4c(Cl)cccc4Cl)n3)nc2c1)NCCO` displayed an IC50 of 55 nM. Also, the inhibition result with Escherichia coli [2] is “Active”. For the same molecule, in the assay with Escherichia coli [4], the minimum inhibitory concentration (MIC) is over 64 µg/mL.

`NCCN(CCN)CCNC(=O)COc1ccc2sc(CNc3nncc(-c4c(Cl)cccc4Cl)n3)nc2c1` registered an IC50 in assay [1] of 580 nM. The inhibition result in the assay with Escherichia coli [2] is “inactive”. In addition, the results for the MIC in the assay on Escherichia coli [3] and in the assay on Escherichia coli [4] were 4 µg/mL and 8 µg/mL, respectively.

Take `NC[C@H]1O[C@H](O[C@H]2[C@H](O)[C@@H](O[C@H]3O[C@H](CO)[C@@H](O)[C@H](N)[C@H]3O)[C@H](N)C[C@@H]2N)[C@H](O)[C@@H](O)[C@@H]1O` [KANAMYCIN]: the MIC in the assay with Escherichia coli [7] was 8 µg/mL.

`CS(=O)(=O)NC(=O)COc1ccc2sc(CNc3nncc(-c4c(Cl)cccc4Cl)n3)nc2c1` came in with an IC50 in assay [1] of 16 nM. Also, the MIC in the assay with Escherichia coli [5] is 16 µg/mL; in the assay on Escherichia coli [6] it was 16 µg/mL; in the assay on Escherichia coli [4], over 64 µg/mL.

`O=S(=O)(NCCOc1ccc2sc(CNc3nncc(-c4c(Cl)cccc4Cl)n3)nc2c1)c1ccc(O)c(O)c1`: in assay [1], the midpoint of inhibition, the IC50, lay at 33 nM. For the same molecule, the MIC is 4 µg/mL with Escherichia coli [5], 2 µg/mL in the assay on Escherichia coli [6] and over 64 µg/mL with Escherichia coli [4].

`NC[C@H]1O[C@H](O[C@H]2[C@H](O)[C@@H](O[C@H]3O[C@H](Cn4cc(CNC(=O)COc5ccc6sc(CNc7nncc(-c8c(Cl)cccc8Cl)n7)nc6c5)nn4)[C@@H](O)[C@H](N)[C@H]3O)[C@H](N)C[C@@H]2N)[C@H](O)[C@@H](O)[C@@H]1O` came in with an IC50 in assay [1] of 98 nM. Also, the MIC in the assay with Escherichia coli [5] is 4 µg/mL; with Escherichia coli [3] it was 2 µg/mL; in the assay with Escherichia coli [4] it was 8 µg/mL. Besides, the inhibition entry in the assay on Escherichia coli [8] is “inactive”.

Turning to `O=C(COc1ccc2sc(CNc3nncc(-c4c(Cl)cccc4Cl)n3)nc2c1)NO`, the IC50 in assay [1] worked out at 1 nM. The MIC in the assay on Escherichia coli [5] is 2 µg/mL; with Escherichia coli [6], 1 µg/mL; in the assay with Escherichia coli [4], over 64 µg/mL.

`O=C(COc1ccc2sc(CNc3nncc(-c4c(Cl)cccc4Cl)n3)nc2c1)OCc1cc(=O)c(O)cn1O` gave an IC50 in assay [1] of 30 nM. Moreover, the MIC with Escherichia coli [5] is over 64 µg/mL; in the assay on Escherichia coli [6] it was 32 µg/mL; in the assay on Escherichia coli [4], over 64 µg/mL.

`CN(C)CC(CN(C)C)NC(=O)COc1ccc2sc(CNc3nncc(-c4c(Cl)cccc4Cl)n3)nc2c1` returned an IC50 in assay [1] of 420 nM. The inhibition entry with Escherichia coli [2] is “inactive”. In addition, the figures for the MIC in the assay with Escherichia coli [3] and in the assay on Escherichia coli [4] were 32 µg/mL and over 64 µg/mL, respectively.

`NCCCN(CCCN)C(=O)COc1ccc2sc(CNc3nncc(-c4c(Cl)cccc4Cl)n3)nc2c1` showed an IC50 in assay [1] of 510 nM. Moreover, the inhibition entry in the assay with Escherichia coli [2] is “inactive”. For the same molecule, the MIC with Escherichia coli [3] was determined as 4 µg/mL; with Escherichia coli [4] it was 8 µg/mL.

`CN1CCN(CCOc2ccc3sc(CNc4nncc(-c5c(Cl)cccc5Cl)n4)nc3c2)CC1` showed an IC50 in assay [1] of 110 nM. Moreover, the inhibition entry in the assay with Escherichia coli [2] was “inactive”. Also, the MIC in the assay with Escherichia coli [3] is 32 µg/mL; with Escherichia coli [4] it was over 64 µg/mL.

For the molecule `CC[C@H]1OC(=O)[C@H](C)[C@@H](O[C@H]2C[C@@](C)(OC)[C@@H](O)[C@H](C)O2)[C@H](C)[C@@H](O[C@@H]2O[C@H](C)C[C@H](N(C)C)[C@H]2O)[C@](C)(O)C[C@@H](C)C(=O)[C@H](C)[C@@H](O)[C@]1(C)O` [ERYTHROMYCIN], the MIC in the assay with Escherichia coli [7] came out at 16 µg/mL.

Take `Cc1cc(NCCN(C)C)cc(C)c1-c1cnnc(NCc2nc3cc(OCCN)ccc3s2)n1`: the IC50 in assay [1] turned out to be 1400 nM. The inhibition result with Escherichia coli [2] is “inactive”. Also, the MIC with Escherichia coli [3] and with Escherichia coli [4] was over 64 µg/mL in each case.

As to `Cn1nc(O)c(=O)nc1SCCOc1ccc2sc(CNc3nncc(-c4c(Cl)cccc4Cl)n3)nc2c1`, the midpoint of inhibition in assay [1], the IC50, lay at 25 nM. In addition, the MIC with Escherichia coli [5] was 2 µg/mL; in the assay on Escherichia coli [6] it was 1 µg/mL; with Escherichia coli [4], over 64 µg/mL.

For the molecule `O=C(NCCOc1ccc2sc(CNc3nncc(-c4c(Cl)cccc4Cl)n3)nc2c1)[C@@H]1CSC(c2ccccc2O)=N1`, it took 660 nM to reach half-maximal inhibition in assay [1] (IC50). Moreover, the minimum inhibitory concentration (MIC) in the assay with Escherichia coli [5], in the assay with Escherichia coli [6] and in the assay with Escherichia coli [4] was over 32 µg/mL in each case.

In the case of `O=C(NCCOc1ccc2sc(CNc3nncc(-c4c(Cl)cccc4Cl)n3)nc2c1)c1cc(=O)c(O)co1`, the IC50 in assay [1] was found to be 71 nM. Further, the MIC with Escherichia coli [5] is over 64 µg/mL; in the assay with Escherichia coli [6], 2 µg/mL; in the assay on Escherichia coli [4], over 64 µg/mL.

In assay [1], `COc1ccc2sc(CNc3nncc(-c4c(C)cc(NCCN(C)C)cc4C)n3)nc2c1` yielded an IC50 of 82 nM. Besides, the MIC with Escherichia coli [5] was 32 µg/mL; in the assay with Escherichia coli [4], over 64 µg/mL.

The molecule `Cc1cc(NC(=O)CN(C)C)cc(C)c1-c1cnnc(NCc2nc3cc(O)ccc3s2)n1` came in with an IC50 in assay [1] of 880 nM. In addition, the minimum inhibitory concentration (MIC) was 16 µg/mL in the assay with Escherichia coli [5] and over 64 µg/mL with Escherichia coli [4].

The record behind these values is ChEMBL document CHEMBL2321728, “Vectorization efforts to increase Gram-negative intracellular drug concentration: a case study on HldE-K inhibitors” (J Med Chem, 2013).
